Data taken from ChEMBL document CHEMBL3351507, “11H-Pyrido[3',2':4,5]pyrrolo[3,2-c]cinnoline and pyrido[3',2':4,5]pyrrolo[1,2-c][1,2,3]benzotriazine: two new ring systems with antitumor activity” (2014).
The source made the active and inactive calls. The calls are words filed in the database; no cut-off is given here.

Columns and labels:
[1] = test system: CCRF-CEM; assay: Cytotoxicity against human vinblastin-resistant CEM cells assessed as growth inhibition after 72 hrs by MTT assay; type: functional
In short: (§1)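 CEMVbl-100 (vinblastine-selected CEM) was grown in RPMI-1640 with 0.1 µg/mL vinblastine. LoVoDoxo was grown in HAM's F12 with 0.1 µg/mL doxorubicin; parental CEM and LoVo were grown without drug. Media had 10% FBS. 5x10^3 cells were seeded, preincubated 24 h at 37 °C, then exposed 72 h to compound (DMSO <1%). Read-out was MTT; GI50 came from dose-response curves of ≥3 experiments. RI = GI50 resistant / GI50 parental.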

[2] = test system: CCRF-CEM; assay: Resistance index, ratio of GI50 for human vinblastin-resistant CEM cells to GI50 for human CEM cells; type: functional; in short: as §1
[3] = test system: CCRF-CEM; assay: Cytotoxicity against human CEM cells assessed as growth inhibition after 72 hrs by MTT assay; type: functional
In short: (§2)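 Cells were grown in medium with 10% heat-inactivated FBS plus penicillin/streptomycin: RPMI-1640 for Jurkat and CEM, DMEM for A-431, HAM's F12 for LoVo. The doxorubicin-resistant LoVo subclone was kept with 0.1 µg/mL doxorubicin. Cells were seeded at 5x10^3 per well and pre-incubated 24 h at 37 °C.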

[4] = test system: LoVo; assay: Resistance index, ratio of GI50 for human LoVo/DX cells to GI50 for human LoVo cells; type: functional; in short: as §1
[5] = Cytotoxicity against human LoVo/DX cells assessed as growth inhibition after 72 hrs by MTT assay; type: functional; in short: as §2
[6] = test system: LoVo; assay: Cytotoxicity against human LoVo cells assessed as growth inhibition after 72 hrs by MTT assay; type: functional; in short: as §2
[7] = target: T1, DNA topoisomerase 1 (Homo sapiens) (UniProt P11387); assay: Inhibition of human DNA topoisomerase 1-mediated DNA single strand cleavage at 5 to 100 uM after 30 mins by agarose gel electrophoresis relative to untreated control
T1 sequence (whole entry): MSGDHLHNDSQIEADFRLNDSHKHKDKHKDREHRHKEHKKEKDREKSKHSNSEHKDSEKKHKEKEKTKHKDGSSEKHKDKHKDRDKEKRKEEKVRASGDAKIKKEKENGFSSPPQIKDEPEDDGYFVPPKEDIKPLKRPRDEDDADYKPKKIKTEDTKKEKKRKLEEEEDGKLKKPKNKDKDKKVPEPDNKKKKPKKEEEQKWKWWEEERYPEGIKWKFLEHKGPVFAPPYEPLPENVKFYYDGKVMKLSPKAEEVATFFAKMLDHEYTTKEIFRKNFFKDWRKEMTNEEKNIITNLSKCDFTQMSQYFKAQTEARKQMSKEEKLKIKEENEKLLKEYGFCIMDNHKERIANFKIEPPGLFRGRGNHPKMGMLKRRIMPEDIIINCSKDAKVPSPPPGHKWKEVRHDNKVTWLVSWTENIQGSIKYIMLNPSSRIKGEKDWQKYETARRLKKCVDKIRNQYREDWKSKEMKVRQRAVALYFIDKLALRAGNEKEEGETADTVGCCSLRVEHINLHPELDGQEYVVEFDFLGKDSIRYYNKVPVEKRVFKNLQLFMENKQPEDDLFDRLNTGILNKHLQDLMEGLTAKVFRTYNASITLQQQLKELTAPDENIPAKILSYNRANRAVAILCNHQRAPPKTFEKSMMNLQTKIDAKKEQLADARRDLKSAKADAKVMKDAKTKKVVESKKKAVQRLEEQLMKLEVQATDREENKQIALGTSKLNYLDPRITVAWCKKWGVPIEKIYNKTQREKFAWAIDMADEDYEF
In short: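 Reactions were set up as for relaxation: human topoisomerase I, 0.250 µg pBR322, compound 5-100 µM, 37 °C for 30 min, stopped with SDS/proteinase K. Samples were run on 0.8% agarose containing 0.5 µg/mL ethidium bromide, then destained in water, so that cleaved/nicked DNA could be detected under UV.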

Compound `CC[C@]1(O)C[C@@H]2CN(CCc3c([nH]c4ccccc34)[C@@](C(=O)OC)(c3cc4c(cc3OC)N(C)[C@H]3[C@@](O)(C(=O)OC)[C@H](OC(C)=O)[C@]5(CC)C=CCN6CC[C@]43[C@@H]65)C2)C1` [VINBLASTINE] has a GI50 [1] of 210 nM, a Ratio [2] of 525 and a GI50 [3] of 4 nM.

`COc1cccc2c1C(=O)c1c(O)c3c(c(O)c1C2=O)C[C@@](O)(C(=O)CO)C[C@@H]3O[C@H]1C[C@H](N)[C@H](O)[C@H](C)O1` [DOXORUBICIN] gave a Ratio [4] of 112.5, a GI50 [5] of 13.5 µM and a GI50 [6] of 120 nM.

With `CC[C@@]1(O)C(=O)OCc2c1cc1n(c2=O)Cc2cc3ccccc3nc2-1` the Activity [7] was “Active”.
